RGS4 pot – potentiators or activators of RGS4 | B-score at 10 µM | AID 463111 | 0.92% of 310,000 active | HEK293 M3R/inducible RGS4, carbachol calcium flux Fluo4; active compounds read low;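 active means B-score of the integrated calcium signal more than 4 SD below the library mean, with starting fluorescence not abnormally high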;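 further: negative B-score means reduced calcium response which marks RGS4 activation or potentiation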
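Assay system: HEK293 FlpIn-TREx cells, stable M3R, doxycycline-inducible RGS4 / Probe or stimulus: carbachol, ECmax concentration / Times: overnight RGS4 induction, 30 min dye load 37 °C, 20 min compound RT / Signal: kinetic calcium fluorescence imaging with Fluo4-AM dye, 2 µM / Measure: Agonist-evoked peak-minus-minimum fluorescence over baseline, integrated ratio, B score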
RGS4 inh – inhibitors of human RGS4 | P49798 | 0.45% of 310,000 active | B-score at 10 µM | AID 463165 | HEK293 M3R/RGS4 inducible, Fluo-4 calcium flux; active compounds read high; triggered by carbachol at its EC20;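 active means B-score, a plate-corrected calcium signal, over three deviations above library mean, with baseline fluorescence within five deviations of library mean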;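 further: RGS4 expression induced by doxycycline in cells with stable M3 receptor; B-score is computed from the integrated fluorescence ratio over baseline after carbachol; higher B-score means a larger calcium signal and so more RGS4 inhibition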
Target sequence (P49798 whole entry, looked up): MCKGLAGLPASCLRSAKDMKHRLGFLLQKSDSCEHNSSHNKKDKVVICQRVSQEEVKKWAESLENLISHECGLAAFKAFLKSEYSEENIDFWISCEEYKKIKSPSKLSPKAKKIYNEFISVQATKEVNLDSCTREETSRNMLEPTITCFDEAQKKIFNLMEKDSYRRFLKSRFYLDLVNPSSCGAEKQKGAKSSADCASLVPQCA
MrgX1 antag – human MrgX1 receptor antagonism, primary screen; Q96LB2; MRGX1-HEK293 calcium flux, Fluo-4, BAM8-22 antagonism; active compounds read low; B-score at 10 µM; 1.3% of 310,000 active;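 active means calcium-response B-score plate-corrected more than 3 library SD below zero, starting fluorescence within 5 deviations, no agonist response on first addition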;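 further: peak minus trough fluorescence over baseline after final BAM8-22 challenge near maximal dose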
Target sequence (Q96LB2 whole entry, looked up): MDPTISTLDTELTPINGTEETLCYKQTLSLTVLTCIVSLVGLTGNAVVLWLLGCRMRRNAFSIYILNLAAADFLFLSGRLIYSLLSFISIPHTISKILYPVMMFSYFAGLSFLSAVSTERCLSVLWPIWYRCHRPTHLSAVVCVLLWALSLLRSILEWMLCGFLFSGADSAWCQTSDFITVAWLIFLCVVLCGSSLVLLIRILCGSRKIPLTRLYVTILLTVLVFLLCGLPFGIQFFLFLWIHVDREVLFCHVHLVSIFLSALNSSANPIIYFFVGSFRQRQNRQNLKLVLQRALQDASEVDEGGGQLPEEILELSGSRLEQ
MrgX1 PAM – human MrgX1 positive allosteric modulation, primary screen | Q96LB2 | MrgX1-HEK293, Fluo-4 calcium flux, FDSS; active compounds read high | B-score at 10 µM | 0.63% of 310,000 active | AID 588675;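 active means plate-corrected calcium response at least 3 library SD above typical, normal starting fluorescence, not activating the receptor alone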;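 further: compound read alongside a low EC10 to EC30 dose of BAM8-22 agonist; peak minus trough fluorescence over baseline measured at the second addition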
MrgX1 agonist – human MrgX1 receptor agonism, primary screen; Q96LB2; MrgX1-HEK293 cells, Fluo-4 calcium fluorescence, agonist mode; active compounds read high; B-score at 10 µM; 0.44% of 310,000 active; AID 588627;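 active means calcium response B-score plate-corrected fluorescence ratio at least 3 library SD, with starting fluorescence B-score inside 5 SD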
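Test system: HEK293 cells stably expressing human MrgX1 receptor; amount: 15,000 cells per well; doses: compound delivered in addition one of three; times: overnight plating before 1 h dye loading; detection: Fluo-4 NW calcium-flux fluorescence, kinetic read; read-out basis: B-scored fluorescence response ratio; controls: positive and negative controls per plate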
RGS4 block valid – validation of RGS4 inhibitors. shares compounds with RGS4 inh. HEK293 M3R/RGS4, carbachol calcium Fluo-4 fluorescence; carbachol added at its EC20; 0 = buffer wells, 100 = carbachol control. calcium response, % at 10 µM. 65% of 1,700 active;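 active means duplicate-averaged calcium response above the buffer-only control mean plus 5 SD of those controls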;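 further: integrated fluorescence ratio F max minus min over baseline F0; higher response in RGS4-induced cells means RGS4 inhibition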
RGS4 uninduced – non-induced cell nonspecific activity of RGS4 inhibitors. shares compounds with RGS4 inh. HEK293 M3R non-induced, carbachol calcium Fluo-4; submaximal (EC20) carbachol stimulus; buffer wells 0%, carbachol control wells 100%. activity (percent), % at 10 µM. 20% of 1,900 active. AID 493000; call rule not given here;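 further: RGS4 induction absent so cells express M3R without RGS4; higher means more calcium signal and flags a non-specific hit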
RGS4 inh ctr2 – second counter-screen for RGS4 inhibitors: non-induced cells without carbachol; shares compounds with RGS4 inh; HEK293 M3R/RGS4 non-induced, Fluo-4 calcium, no carbachol; normalised: buffer wells 0%, carbachol wells 100%; calcium response (agonist-mode artifact), % at 10 µM; 22% of 1,900 active; AID 493001;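 active means duplicate-averaged calcium rise in uninduced cells above buffer wells' mean plus 5 SD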
* = called active by the depositor; i = inactive; / = not tested or not shown. Most compounds without a hit are left out; they make up all but 3.5% or so of the library.

SMILES	RGS4 pot	RGS4 inh	MrgX1 antag	MrgX1 PAM	MrgX1 agonist	RGS4 block valid	RGS4 uninduced	RGS4 inh ctr2
CC(C)(C)OC(=O)N1CCC(C(=O)N[C@H](C(=O)O)c2ccccc2)(c2ccccc2)CC1	i	i	i	i	i	/	/	/
Cc1cccc(Nc2nc(N)c([N+](=O)[O-])c(NCc3ccco3)n2)c1	i	i	i	i	i	i	i	i
CC(C)(C)c1ccc(Cn2nnc3c(=O)[nH]c(C4CCN(C(=O)Cc5cccs5)CC4)nc32)cc1	i	5.4*	i	i	i	27%*	i	i
COc1ccc(C)cc1S(=O)(=O)N1CCCC(C(=O)N2CCOCC2)C1 (stereo not drawn)	i	i	i	i	i	i	i	i
O=C(NNC(=O)C1CCCN(S(=O)(=O)c2ccc3ccccc3c2)C1)C1CC1 (stereo not drawn)	i	i	/	/	/	/	/	/
Cc1nn(CC(=O)N2CCC(C)CC2)c(=O)c2nn(-c3ccccc3)c(C)c12	i	i	i	i	i	/	/	/
CC(C)(C)C(=O)Nc1cc(NC(=O)C(C)(C)C)cc(C(=O)Nc2c[nH]c(=O)[nH]c2=O)c1	i	i	i	i	i	/	/	/
O=c1[nH]c(NCCO)nc2c1C1(CCCC1)Cc1ccccc1-2	i	8.4*	i	i	i	43%*	70%*	22%*
O=C(CSc1cccc[n+]1[O-])Nc1cc2c(cc1Cl)C(=O)c1ccccc1C2=O	i	12*	i	i	i	65%*	i	i
Cc1cc(C=O)c2c(c1)C=CC1(Oc3ccccc3C(=O)N1C)O2 (stereo not drawn)	i	i	i	i	i	/	/	/
COc1ccc(C(CNC(=O)C(C)(C)Oc2ccc(Cl)cc2)N2CCCCC2)cc1 (stereo not drawn)	i	i	i	i	i	/	/	/
CCOc1ccc(NC(=O)CCc2c(C)nn(-c3ccc(N4CCCCC4)nn3)c2C)cc1	i	i	i	i	i	/	/	/
O=[N+]([O-])c1ccccc1Nc1nc(-c2cccnc2)cs1	i	i	i	i	i	/	/	/
CC(=O)Oc1cc2c(cc1Cl)C1(CC(c3ccccc3Cl)O2)CC(C)(C)NC(=S)N1 (stereo not drawn)	i	5*	i	i	i	9.0%*	i	i
O=C(/C(=C(\[O-])c1ccccc1)[n+]1ccc2ccccc2c1)c1ccccc1	i	i	i	i	i	/	/	/
Cc1ccccc1Nc1cc2ccccc2c(=O)[nH]1	i	i	i	i	i	/	/	/
Fc1ccc(Br)cc1C1C=C(c2ccc(Br)cc2)Nc2ncnn21 (stereo not drawn)	i	i	i	i	i	/	/	/
Cc1nn(C)c(C)c1S(=O)(=O)N(CC(=O)NCCCN1CCC(C)CC1)c1ccc(C(C)C)cc1	i	i	i	i	i	/	/	/
O=C1CC(Cc2ccccc2)C(=O)N1CCc1ccc2c(c1)OCO2 (stereo not drawn)	i	i	i	i	i	/	/	/
COc1ccc(/C=N/NC(=O)c2ccc3nc[nH]c3c2)c(OC)c1OC	i	i	i	i	i	/	/	/
COc1ccc(N2C(=O)c3ccc(C(=O)Nc4ccccc4OC)cc3C2=O)cc1	i	i	i	i	i	/	/	/
Cc1ccc(Cn2nnc3c(=O)[nH]c(C4CCN(C(=O)Cc5cccs5)CC4)nc32)cc1	i	i	i	i	i	/	i	i
COc1ccc2c(c1)sc(N)[n+]2Cc1cc(C)cc2cccnc12	i	i	i	i	i	/	/	/
COC(=O)c1c(C)c(OC(=O)c2c(C)cc(O)c(C=O)c2O)cc(C)c1O	i	i	i	i	i	/	/	/
CCOC(=O)c1c(-c2ccc(C)o2)csc1N	i	i	i	i	i	/	/	/
SMILES	RGS4 pot	RGS4 inh	MrgX1 antag	MrgX1 PAM	MrgX1 agonist	RGS4 block valid	RGS4 uninduced	RGS4 inh ctr2
COc1cccc(NC(=S)/C(=C(\[O-])c2ccc([N+](=O)[O-])cc2)[n+]2ccccc2)c1	i	i	i	i	i	/	/	/
Cc1ccc(NCC(=O)N/N=C/c2ccc(-c3cccc(C(F)(F)F)c3)o2)cc1	i	28*	i	i	i	62%*	37%*	i
CCN1CCCC1CNCc1cccc(OC)c1OCc1ccccc1 (stereo not drawn)	i	i	i	i	i	/	/	/
Cn1cccc1C(=O)OCC(=O)N1c2ccccc2NC(=O)C1(C)C	i	5.2*	i	i	i	6.5%*	i	i
COc1ccc(OCC(=O)NNC(=S)NC(=O)c2ccc([N+](=O)[O-])cc2)cc1	i	i	i	i	i	/	/	/
O=C(CC(=O)c1ccccc1)Nc1cc([N+](=O)[O-])ccc1Cl	i	i	i	i	i	/	/	/
O=C(/C=C/c1ccc(NC(=O)c2ccccc2-c2ccccc2C(=O)O)cc1)c1ccccc1	i	28*	i	i	i	60%*	i	13%*
O=C(O)C1Sc2[nH]c(=O)sc2C2c3cc(Cl)ccc3OC(=O)C12 (stereo not drawn)	i	i	i	i	i	/	/	/
Clc1ccccc1-c1nc(-c2ccncc2)no1	i	i	i	i	i	/	/	/
CCOC(=O)c1cc(=O)n2c(nc3ccccc32)[nH]1	i	i	i	i	i	/	/	/
CC(=Nc1ccccc1O)c1sc2ccccc2c1O	i	i	i	i	i	/	/	/
Cc1cc(Cl)n2c(nc3cc(F)c(F)cc32)c1C#N	i	7.5*	/	/	/	13%*	i	9.5%*
O=C1NC(=O)/C(=C/c2ccc(-c3cc(C(=O)O)ccc3Cl)o2)S1	i	6.2*	i	i	i	12%*	i	i
COc1cc(/C=C2\C(=O)N(c3ccc(NC(C)=O)cc3)N=C2c2ccccc2)ccc1O	i	6.2*	i	i	i	i	i	16%*
CC(=O)Nc1cc(Cl)c(N=Cc2ccc(O)cc2O)cc1Cl	i	8.1*	i	i	i	16%*	29%*	i

Source: PubChem (Johns Hopkins Ion Channel Center)
